Experimental data from paper PMC7918756 (The Journal of Experimental Medicine, 2021).
pIC50: −log10 of the molar value.

How the values were obtained:
[1] = test system: HASMCs (human primary bronchial smooth muscle cells); experiment: impedance-based HASMC contraction assay; assay type: cell-based
HASMCs = experiment: calcium imaging, AITC-induced calcium flux in primary cells; assay type: cell-based, human; settings: HASMCs treated with TRPA1 agonist AITC
Method in brief: (§1)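 Cells were imaged 15–24 h after plating, with fluorescence sampled at 0.5 Hz. TRPA1 activity was evoked by perfusing saline containing 50 µM AITC.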

rats [2] = experiment: AITC-induced dermal blood flow; assay type: in vivo, rat; settings: oral 3 or 10 mg/kg, 3 h before AITC skin challenge
Method in brief: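 Rats dosed orally 3 h before imaging with 0, 3.0 or 10.0 mg/kg test compound in 85% MCT / 15% DMSO. Topical AITC skin challenge. Dermal blood flow recorded by laser speckle contrast imaging. Traces normalised to fold-change by subtracting and dividing by the mean baseline DBF before AITC. DBF rise-time and maximal level assessed.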

human TRPM8 = human TRPM8 (Homo sapiens, UniProt Q7Z2W7); experiment: Ca2+ responses evoked by 50 μM menthol; assay type: cell-based
human TRPC6 = molecular target: T1, human TRPC6 (Homo sapiens, UniProt Q9Y210); experiment: membrane potential assay using 75 μM carbochol; assay type: cell-based
T1 sequence (Q9Y210 1-931): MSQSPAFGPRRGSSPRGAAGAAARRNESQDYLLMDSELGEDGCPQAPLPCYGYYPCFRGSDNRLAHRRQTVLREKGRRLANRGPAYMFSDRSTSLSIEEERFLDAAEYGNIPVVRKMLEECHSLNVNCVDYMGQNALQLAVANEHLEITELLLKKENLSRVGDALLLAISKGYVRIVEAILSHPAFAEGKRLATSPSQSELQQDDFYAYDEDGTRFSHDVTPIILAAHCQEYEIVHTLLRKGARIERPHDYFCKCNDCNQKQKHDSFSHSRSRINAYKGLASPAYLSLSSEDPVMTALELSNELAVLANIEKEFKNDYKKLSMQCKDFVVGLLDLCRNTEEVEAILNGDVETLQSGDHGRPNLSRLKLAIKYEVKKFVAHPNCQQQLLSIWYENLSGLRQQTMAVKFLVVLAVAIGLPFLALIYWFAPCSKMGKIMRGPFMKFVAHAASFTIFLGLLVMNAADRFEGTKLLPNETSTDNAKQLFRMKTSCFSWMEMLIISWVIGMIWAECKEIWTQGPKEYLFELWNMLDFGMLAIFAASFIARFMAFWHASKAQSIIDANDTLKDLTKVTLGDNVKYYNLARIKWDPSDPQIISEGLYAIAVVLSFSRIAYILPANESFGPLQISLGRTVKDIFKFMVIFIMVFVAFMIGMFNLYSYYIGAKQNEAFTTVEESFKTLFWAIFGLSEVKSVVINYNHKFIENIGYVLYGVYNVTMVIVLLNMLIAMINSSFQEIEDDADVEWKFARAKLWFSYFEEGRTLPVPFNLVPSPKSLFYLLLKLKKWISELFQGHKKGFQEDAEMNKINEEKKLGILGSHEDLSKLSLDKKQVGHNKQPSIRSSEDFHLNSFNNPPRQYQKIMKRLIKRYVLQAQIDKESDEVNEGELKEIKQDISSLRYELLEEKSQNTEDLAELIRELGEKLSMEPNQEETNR

[3] = molecular target: cynomolgus (cyno) monkey TRPA1 (Macaca fascicularis, UniProt A0A2K5VSJ1); experiment: CHO cell line FLIPR Ca2+ assay, CA-evoked; assay type: cell-based
[4] = test system: cross-species hepatocytes; experiment: hepatocyte metabolic stability, cross-species summary; assay type: in vitro ADME
Method in brief: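 Test compound at 1 µM was incubated with pooled cryopreserved hepatocytes from female CD-1 mouse, male Sprague-Dawley rat, male beagle dog, male cynomolgus monkey and mixed-gender human.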

guinea pig TRPA1 = guinea pig TRPA1 (Cavia porcellus, UniProt H0VJD1); experiment: CHO cell line FLIPR Ca2+ assay, CA-evoked; assay type: cell-based
guinea pigs [5] = experiment: OVA challenge model of asthma in guinea pigs; assay type: in vivo, guinea pig; settings: single oral administration of 70 mg/kg
Method in brief: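 Hartley guinea pigs were immunised i.p. on days 0 and 7 with 100 mg OVA plus 80 mg alum in PBS. On day 28 they were challenged with nebulised 0.1% OVA in PBS for 30 min. Vehicle or test compound was given by gavage 3 h before challenge. Animals were euthanised 24 h later, with aortic blood taken for PK.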

[6] = Phase 1 SAD study, plasma PK; assay type: in vivo, human; settings: healthy volunteers, dose increased from 75 mg to 600 mg
Method in brief: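 Healthy volunteers in single-ascending-dose cohorts, randomised 6 test compound : 2 placebo, dosed fasted at 25, 75, 200 or 600 mg. Blood sampled before dose and at multiple time points after dose. Plasma concentrations measured by validated analytical methods.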

HLFs = experiment: calcium imaging, AITC-induced calcium flux in primary cells; assay type: cell-based, human; settings: HLFs treated with TRPA1 agonist AITC
Method in brief: as §1

dog TRPA1 = dog TRPA1 (Canis lupus familiaris, UniProt A0A8I3Q1Q7); experiment: CHO cell line FLIPR Ca2+ assay, CA-evoked; assay type: cell-based
rats [7] = experiment: OVA challenge model of asthma in rats; assay type: in vivo, rat; settings: oral
Method in brief: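 Sensitised Brown Norway rats were challenged from day 28 with aerosolised 2% OVA in PBS, 30 min daily for 4 consecutive days. Vehicle or test compound was gavaged 3 h before each challenge; dexamethasone 5 mg/kg orally was the positive control. BALF was collected 24 h after the final treatment, eight rats per group.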

mouse TRPA1 = mouse TRPA1 (Mus musculus, UniProt Q8BLA8); experiment: CHO cell line FLIPR Ca2+ assay, CA-evoked; assay type: cell-based
Method in brief: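 Mouse TRPA1-expressing CHO cells, fluorescent Ca2+ dye loaded, were exposed 10 min to a test compound concentration series and then challenged with cinnamaldehyde. Peak fluorescence responses were used to derive concentration-dependent inhibition.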

guinea pigs [8] = experiment: AITC-induced dermal blood flow; assay type: in vivo, guinea pig; settings: oral 5, 15 or 45 mg/kg, 3.5 h before AITC skin challenge
Method in brief: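 Female Hartley guinea pigs, 5 wk old, were dosed orally with 0, 5, 15 or 45 mg/kg test compound in 85% MCT/15% DMSO, 3.5 h before topical AITC. Dermal blood flow was imaged by laser speckle contrast imaging. Traces were normalised to fold-change against the mean pre-AITC baseline.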

healthy volunteers [9] = experiment: Phase 1 SAD study, safety and tolerability; assay type: in vivo, human; settings: single oral dose 25-600 mg
Method in brief: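 Healthy volunteers received a single oral dose, fasted, randomised 6 active:2 placebo per cohort at 25, 75, 200 or 600 mg. Safety and tolerability was the primary outcome. Escalation targeted about two- to threefold exposure increases, decided after review of safety and PK data up to 72 h post-dose.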

healthy volunteers [10] = experiment: Phase 1 SAD study, AITC skin challenge; assay type: in vivo, human
Method in brief: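 Randomised, double-blind, single ascending oral dose study in fasted healthy volunteers: six active and two placebo per cohort, at 25, 75, 200 or 600 mg (tablets). AITC skin challenge was at 3 h (25 mg), 8 h (75 mg) or 6 h (200/600 mg) post-dose. DBF was recorded by LSCI from 2 min before to 21 min after AITC. Pain and itch were rated 0–10 at 2–20 min. DBF AUC0–10 min and maximal scores were compared with pooled placebo (Dunnett's); plasma concentrations were measured by validated bioanalysis.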

rats [11] = experiment: AITC-induced nocifensive behavior in rats; assay type: in vivo, rat
Method in brief: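 Rats pretreated with test compound at the indicated doses, then given intraplantar AITC. Nocifensive behaviour scored as flinching plus hind paw–directed licking and biting. Data reported as mean ± SEM.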

[12] = IV/PO PK, summary across preclinical species; assay type: in vivo
rats [13] = experiment: AITC-induced vascular leakage; assay type: in vivo, rat; settings: rats, 1, 3 and 10 mg/kg, 3 h before topical AITC
Method in brief: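 Rats dosed 3 h beforehand were given 2% Evans blue i.v. (saline, 2.5 ml/kg) under isoflurane. Then 25 µl 20% AITC went on one ear and mineral oil on the other. Ear thickness was measured. At 20 min after AITC, dye was extracted in formamide (24 h, 65°C) and read at 620 nm.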

MDCK permeability = assay type: in vitro ADME, canine; settings: dog
Method in brief: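 MDCK cells were seeded at 2.5 × 10^5 cells/ml and grown 4 d at 37°C, 5% CO2. Medium was DMEM/Earle's balanced salt solution with 10% FBS, renewed on day 2 and the day before the assay.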

human TRPV1 = human TRPV1 (Homo sapiens, UniProt Q8NER1); experiment: Ca2+ responses evoked by 30 nM capsaicin; assay type: cell-based

Chain of guinea pig TRPA1 (H0VJD1 1-991): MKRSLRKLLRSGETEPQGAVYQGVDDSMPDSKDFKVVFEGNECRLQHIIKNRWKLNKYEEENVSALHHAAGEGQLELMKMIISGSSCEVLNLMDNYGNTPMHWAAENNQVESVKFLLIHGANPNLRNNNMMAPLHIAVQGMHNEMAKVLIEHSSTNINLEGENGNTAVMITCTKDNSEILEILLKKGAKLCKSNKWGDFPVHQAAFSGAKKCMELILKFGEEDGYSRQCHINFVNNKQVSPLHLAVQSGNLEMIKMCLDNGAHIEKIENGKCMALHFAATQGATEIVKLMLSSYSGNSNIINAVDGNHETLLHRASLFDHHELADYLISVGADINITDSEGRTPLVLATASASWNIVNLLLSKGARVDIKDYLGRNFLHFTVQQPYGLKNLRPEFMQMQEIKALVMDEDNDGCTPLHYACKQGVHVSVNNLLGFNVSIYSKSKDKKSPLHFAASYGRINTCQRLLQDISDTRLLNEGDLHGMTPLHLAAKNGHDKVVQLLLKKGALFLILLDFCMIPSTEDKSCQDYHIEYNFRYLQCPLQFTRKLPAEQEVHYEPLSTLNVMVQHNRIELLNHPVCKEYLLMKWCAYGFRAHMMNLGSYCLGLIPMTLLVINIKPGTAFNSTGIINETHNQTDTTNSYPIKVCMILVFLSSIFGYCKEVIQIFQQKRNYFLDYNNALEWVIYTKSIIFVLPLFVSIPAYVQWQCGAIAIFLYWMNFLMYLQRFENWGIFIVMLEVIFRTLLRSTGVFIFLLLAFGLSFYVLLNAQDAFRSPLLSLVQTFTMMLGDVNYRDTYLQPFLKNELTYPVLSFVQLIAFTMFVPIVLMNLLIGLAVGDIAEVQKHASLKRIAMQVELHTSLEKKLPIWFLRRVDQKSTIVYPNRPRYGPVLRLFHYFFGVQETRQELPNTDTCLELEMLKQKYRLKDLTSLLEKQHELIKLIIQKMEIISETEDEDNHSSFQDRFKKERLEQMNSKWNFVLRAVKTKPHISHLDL
Chain of cynomolgus (cyno) monkey TRPA1 (A0A2K5VSJ1 26-1144): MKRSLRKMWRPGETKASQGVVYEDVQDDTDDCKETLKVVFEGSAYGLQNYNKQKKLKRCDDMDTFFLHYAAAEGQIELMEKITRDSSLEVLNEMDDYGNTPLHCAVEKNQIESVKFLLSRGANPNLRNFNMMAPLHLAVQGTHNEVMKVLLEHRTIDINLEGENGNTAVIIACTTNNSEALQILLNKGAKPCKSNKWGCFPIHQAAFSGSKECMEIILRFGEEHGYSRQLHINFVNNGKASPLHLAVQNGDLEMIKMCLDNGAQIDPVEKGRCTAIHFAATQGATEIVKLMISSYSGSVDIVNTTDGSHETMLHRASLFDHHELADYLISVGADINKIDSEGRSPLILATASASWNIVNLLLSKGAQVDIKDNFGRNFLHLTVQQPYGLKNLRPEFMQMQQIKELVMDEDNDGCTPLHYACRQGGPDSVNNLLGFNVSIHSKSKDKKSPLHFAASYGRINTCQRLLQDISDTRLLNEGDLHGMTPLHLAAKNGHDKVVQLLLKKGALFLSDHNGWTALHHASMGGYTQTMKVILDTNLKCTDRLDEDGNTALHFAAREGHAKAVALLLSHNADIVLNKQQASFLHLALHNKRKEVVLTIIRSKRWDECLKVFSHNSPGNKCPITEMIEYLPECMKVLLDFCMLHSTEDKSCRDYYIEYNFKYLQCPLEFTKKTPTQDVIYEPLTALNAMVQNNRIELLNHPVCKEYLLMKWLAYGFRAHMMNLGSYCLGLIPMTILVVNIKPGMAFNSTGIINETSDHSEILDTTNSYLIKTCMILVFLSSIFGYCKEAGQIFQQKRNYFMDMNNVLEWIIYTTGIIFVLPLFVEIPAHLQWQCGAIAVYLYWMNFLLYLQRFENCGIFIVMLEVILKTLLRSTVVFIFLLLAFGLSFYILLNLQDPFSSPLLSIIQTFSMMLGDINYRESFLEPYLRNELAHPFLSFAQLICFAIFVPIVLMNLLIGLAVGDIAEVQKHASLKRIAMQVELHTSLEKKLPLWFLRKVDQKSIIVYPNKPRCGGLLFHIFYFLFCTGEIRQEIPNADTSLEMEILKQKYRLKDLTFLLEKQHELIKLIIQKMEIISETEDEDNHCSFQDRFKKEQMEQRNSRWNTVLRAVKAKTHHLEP
Chain of dog TRPA1 (A0A8I3Q1Q7 1-1118): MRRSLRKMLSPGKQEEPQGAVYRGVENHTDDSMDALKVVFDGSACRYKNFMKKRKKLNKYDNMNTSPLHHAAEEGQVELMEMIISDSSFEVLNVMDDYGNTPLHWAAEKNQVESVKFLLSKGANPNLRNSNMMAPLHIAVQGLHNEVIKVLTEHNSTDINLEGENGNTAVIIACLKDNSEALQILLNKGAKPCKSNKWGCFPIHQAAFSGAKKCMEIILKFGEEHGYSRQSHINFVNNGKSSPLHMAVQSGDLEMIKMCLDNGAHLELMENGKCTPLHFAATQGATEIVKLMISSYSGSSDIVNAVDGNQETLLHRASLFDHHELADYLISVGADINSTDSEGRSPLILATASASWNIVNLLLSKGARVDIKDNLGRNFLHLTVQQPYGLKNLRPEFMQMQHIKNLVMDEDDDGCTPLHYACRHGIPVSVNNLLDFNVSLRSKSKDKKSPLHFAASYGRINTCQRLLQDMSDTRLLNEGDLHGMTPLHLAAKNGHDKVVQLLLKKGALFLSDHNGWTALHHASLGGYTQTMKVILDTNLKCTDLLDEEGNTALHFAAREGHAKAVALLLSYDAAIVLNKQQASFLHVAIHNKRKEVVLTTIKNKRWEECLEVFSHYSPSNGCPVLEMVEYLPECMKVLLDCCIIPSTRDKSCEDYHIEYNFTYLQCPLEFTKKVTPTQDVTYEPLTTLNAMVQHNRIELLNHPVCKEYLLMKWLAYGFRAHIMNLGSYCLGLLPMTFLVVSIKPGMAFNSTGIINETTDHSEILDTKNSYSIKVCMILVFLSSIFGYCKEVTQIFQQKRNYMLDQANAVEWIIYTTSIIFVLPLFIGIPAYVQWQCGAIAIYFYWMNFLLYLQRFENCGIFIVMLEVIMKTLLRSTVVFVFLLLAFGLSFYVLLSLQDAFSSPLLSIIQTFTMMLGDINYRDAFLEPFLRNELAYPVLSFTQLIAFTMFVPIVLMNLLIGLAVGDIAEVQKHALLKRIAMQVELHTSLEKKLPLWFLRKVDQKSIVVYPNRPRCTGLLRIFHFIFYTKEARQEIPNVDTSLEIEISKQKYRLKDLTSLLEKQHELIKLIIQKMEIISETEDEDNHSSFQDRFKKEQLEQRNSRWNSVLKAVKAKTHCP
Chain of human TRPM8 (Q7Z2W7 whole entry): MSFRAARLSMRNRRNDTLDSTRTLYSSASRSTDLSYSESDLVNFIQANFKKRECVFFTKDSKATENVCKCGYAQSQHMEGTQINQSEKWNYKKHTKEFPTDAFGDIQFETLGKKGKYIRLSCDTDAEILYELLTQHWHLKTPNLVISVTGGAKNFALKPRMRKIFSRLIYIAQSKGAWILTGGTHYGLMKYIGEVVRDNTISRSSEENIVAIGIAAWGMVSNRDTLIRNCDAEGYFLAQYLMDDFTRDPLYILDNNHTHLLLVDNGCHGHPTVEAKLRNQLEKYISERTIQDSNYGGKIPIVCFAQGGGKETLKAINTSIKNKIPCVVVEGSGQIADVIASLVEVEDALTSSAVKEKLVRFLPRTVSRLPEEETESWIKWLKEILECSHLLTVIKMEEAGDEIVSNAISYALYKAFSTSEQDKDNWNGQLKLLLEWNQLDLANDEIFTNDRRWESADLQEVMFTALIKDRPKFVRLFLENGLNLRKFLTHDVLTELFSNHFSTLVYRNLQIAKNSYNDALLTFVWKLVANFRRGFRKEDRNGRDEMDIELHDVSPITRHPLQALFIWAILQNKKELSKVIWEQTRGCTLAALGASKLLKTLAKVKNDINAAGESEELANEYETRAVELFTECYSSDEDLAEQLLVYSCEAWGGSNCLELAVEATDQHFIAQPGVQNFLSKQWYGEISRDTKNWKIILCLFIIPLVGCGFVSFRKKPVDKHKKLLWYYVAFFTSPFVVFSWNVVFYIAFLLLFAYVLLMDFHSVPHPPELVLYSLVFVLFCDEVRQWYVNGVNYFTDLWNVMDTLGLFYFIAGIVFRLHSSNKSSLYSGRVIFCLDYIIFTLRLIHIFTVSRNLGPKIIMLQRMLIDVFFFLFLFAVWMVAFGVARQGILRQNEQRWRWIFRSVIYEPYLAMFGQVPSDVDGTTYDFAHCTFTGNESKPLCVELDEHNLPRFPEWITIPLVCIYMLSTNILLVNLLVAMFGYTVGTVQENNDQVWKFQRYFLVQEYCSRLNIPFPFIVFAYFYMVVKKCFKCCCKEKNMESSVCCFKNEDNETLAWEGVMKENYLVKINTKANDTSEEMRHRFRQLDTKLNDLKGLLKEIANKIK

CCC(=N\O)/C(C)=C/c1ccc(F)cc1 [A-967079, reference compound]
times less potent than GDC-0334 ([1]; HASMC contraction assay (Fig. 2 C)): ~500 times

C[C@H]1[C@H](F)C[C@@H](C(=O)NCc2cc(-c3cnc(C(F)(F)F)nc3)ncc2C(F)(F)F)N1S(=O)(=O)c1ccc(F)cc1 [GDC-0334, (2S,4R,5S)-4-fluoro-1-(4-fluorophenylsulfonyl)-5-methyl-N-((5-(trifluoromethyl)-2-(2-(trifluoromethyl)pyrimidin-5-yl)pyridin-4-yl)methyl)pyrrolidine-2-carboxamide]
effect on AITC-induced calcium flux (HASMCs): inhibited calcium flux | AITC-induced DBF (rats [2]): Dose-dependent decreases in the DBF rise-times and maximal levels | pIC50 (human TRPM8): < 5.00 | pIC50 (human TRPC6): < 5.00 | pIC50 [3]: 8.44 | metabolite stability in cross-species hepatocytes [4]: moderate to high | pIC50 (guinea pig TRPA1): 7.95 | BALF infiltrates to the airways (guinea pigs [5]): significantly reduced BALF infiltrates | exposures (Cmax, AUC0–24h, AUC0–72h) vs dose [6]: Approximately dose-proportional increases | effect on AITC-induced calcium flux (HLFs): inhibited calcium flux | pIC50 (dog TRPA1): 6.99 | substance P (SP) in BALF after OVA challenge (rats [7]): significantly blunted an increase | pIC50 (mouse TRPA1): 8.57 | AITC-induced DBF (guinea pigs [8]): dose-dependent reduction | TEAEs thought to be related to treatment (healthy volunteers [9]): one case of mild headache | serious TEAEs (healthy volunteers [9]): no serious treatment-emergent AEs | tolerability (healthy volunteers [9]): well tolerated with only mild or moderate adverse events | AITC-induced pain and itch (healthy volunteers [10]; healthy volunteers dosed with 600 mg): near-complete inhibition | AITC-induced pain and itch (healthy volunteers [10]; healthy volunteers, 25-600 mg vs placebo, verbal rating 0–10): dose dependently reduced | DBF response to the AITC skin challenge (healthy volunteers [10]; healthy volunteers, AITC challenge 3–8 h after oral dosing): strong PD effect | free plasma concentration with near-complete inhibition of AITC-induced DBF (healthy volunteers [10]; healthy volunteers, free plasma): > 4.92 nM | plasma concentration with near-complete inhibition of AITC-induced DBF (healthy volunteers [10]; healthy volunteers, total plasma): > 250 ng/mL | AITC-induced nocifensive behavior (rats [11]; 3-mg/kg dose): suppression comparable to that of Trpa1^−/− rats | AITC-induced nocifensive behavior (rats [11]; pretreatment, indicated doses): reduced AITC-induced nocifensive behavior in a dose-dependent manner | pIC50 ([1]; Homo sapiens, HASMC, read-out: HASMC contraction IC50): 8.74 | clearances [12]: low to moderate | Evans blue perfusion (AITC-induced vascular leakage) (rats [13]): Dose-dependent reductions | Papp A→B at 180 min, 10 µM (MDCK permeability): 18.9 ×10⁻⁶ cm/s | pIC50 (human TRPV1): < 5.00
